Assay results from ChEMBL document CHEMBL4261600 (Eur J Med Chem, 2018).

Assays:
[1] = Antiproliferative activity against Chinese hamster CHL cells after 72 hrs by Celltiter-Glo assay; conditions: Cricetulus griseus
[2] = test system: MV4-11; experiment: Antiproliferative activity against human MV4-11 cells after 72 hrs by Celltiter-Glo assay; type: functional; conditions: MV4-11, 72 h
Method in brief: (§1)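 Cells seeded at 3000/well in 96-well plates, exposed to serially diluted compound for 72 h at 37 °C, 5% CO2. Viability read by CellTiter-Glo luminescence and normalized to DMSO control. GI50 derived from curve fit, mean of three independent measurements. Culture media: DMEM/10% FBS for adherent lines; IMDM for MV4-11 and MEC-1/2; RPMI 1640 for suspension lines and CHL.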

[3] = biological target: CDK9/Cyclin K (Homo sapiens, UniProt P50750); experiment: Inhibition of CDK9/Cyclin K (unknown origin) using PDKtide as substrate incubated at 37 degreeC for 1 hr followed by incubation at room temperature for 5 mins by ADP-Glo reagent based luminescence assay; type: protein-complex assay
[4] = Antiproliferative activity against human MEC1 cells after 72 hrs by Celltiter-Glo assay; type: functional; conditions: MEC1, 72 h
Method in brief: as §1

CDK9/Cyclin K, sequence (P50750 whole entry): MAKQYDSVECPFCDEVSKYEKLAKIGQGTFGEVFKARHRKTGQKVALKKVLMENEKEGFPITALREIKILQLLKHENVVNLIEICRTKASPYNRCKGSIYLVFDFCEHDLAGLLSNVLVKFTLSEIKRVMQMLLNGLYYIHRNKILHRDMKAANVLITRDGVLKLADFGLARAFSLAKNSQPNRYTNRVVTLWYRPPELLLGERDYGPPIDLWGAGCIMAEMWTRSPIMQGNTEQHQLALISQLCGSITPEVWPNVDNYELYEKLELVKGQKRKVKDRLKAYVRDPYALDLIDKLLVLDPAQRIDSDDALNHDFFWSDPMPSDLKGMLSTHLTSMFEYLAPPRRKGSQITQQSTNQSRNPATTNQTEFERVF
CDK9/Cyclin K, sequence (O75909 whole entry, further chain): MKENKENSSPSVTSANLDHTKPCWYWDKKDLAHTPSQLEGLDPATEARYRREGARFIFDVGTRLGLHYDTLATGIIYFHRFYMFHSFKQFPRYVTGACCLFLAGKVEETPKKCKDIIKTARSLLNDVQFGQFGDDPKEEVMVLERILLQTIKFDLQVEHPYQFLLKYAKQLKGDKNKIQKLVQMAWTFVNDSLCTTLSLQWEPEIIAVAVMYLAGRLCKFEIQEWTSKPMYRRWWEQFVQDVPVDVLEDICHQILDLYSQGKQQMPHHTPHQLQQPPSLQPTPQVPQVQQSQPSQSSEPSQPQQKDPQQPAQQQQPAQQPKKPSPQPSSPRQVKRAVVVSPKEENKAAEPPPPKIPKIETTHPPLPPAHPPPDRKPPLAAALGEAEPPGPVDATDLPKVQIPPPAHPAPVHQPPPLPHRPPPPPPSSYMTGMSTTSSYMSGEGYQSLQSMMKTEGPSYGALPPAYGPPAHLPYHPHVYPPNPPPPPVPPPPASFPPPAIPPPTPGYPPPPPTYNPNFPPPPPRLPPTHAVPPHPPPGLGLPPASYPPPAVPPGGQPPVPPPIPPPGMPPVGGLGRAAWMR

Row | GI50 [2] [nM] | IC50 [3] [nM] | Compound | GI50 [1] [nM] | GI50 [4] [nM]
1 | 550 | 2300 | O=C(Nc1cc(-c2csc(NCC3CCOCC3)n2)c(Cl)cn1)c1ccc(F)cc1 | 930 | 3600
2 | 497 | 51 | CCOCCN[C@H]1CC[C@H](Nc2cc(-c3csc(NCC4CCOCC4)n3)c(Cl)cn2)CC1 | 2820 | 634
3 | > 10000 | 150 | O=C(N[C@H]1CC[C@H](Nc2cc(-c3csc(NCC4CCOCC4)n3)c(Cl)cn2)CC1)C1CC1 | > 10000 | > 10000
4 | > 10000 | 1040 | COCCNc1cc(-c2csc(NCC3CCOCC3)n2)c(Cl)cn1 | > 10000 | > 10000
5 | 530 | 101 | CNc1nc(-c2cc(N[C@H]3CC[C@H](NCCOC)CC3)ncc2Cl)cs1 | 1900 | 1400
6 | > 10000 | 238 | Clc1cnc(Nc2ccccc2)cc1-c1csc(NCC2CCOCC2)n1 | > 10000 | > 10000
7 | 121 | 10 | COC[C@H](C)N[C@H]1CC[C@H](Nc2cc(-c3csc(NCC4(C#N)CCOCC4)n3)c(Cl)cn2)CC1 | 1250 | 537
8 | 570 | 28 | COCCN[C@H]1CC[C@H](Nc2cc(-c3csc(OCC4CCOCC4)n3)c(Cl)cn2)CC1 | 3300 | 1400
9 | > 10000 | 107 | COCCN[C@H]1CC[C@H](Nc2cc(-c3csc(NCC4CCC4)n3)c(Cl)cn2)CC1 | 1290 | 2260
10 | 7700 | 1670 | COCCN[C@H]1CC[C@H](Oc2cc(-c3csc(NCC4CCOCC4)n3)c(Cl)cn2)CC1 | > 10000 | > 10000
11 | 140 | 22 | N[C@H]1CC[C@H](Nc2cc(-c3csc(NCC4CCOCC4)n3)c(Cl)cn2)CC1 | 3500 | 270
12 | 2160 | 80 | COCCN[C@H]1CC[C@H](Nc2cc(-c3csc(NCC4CCCC4)n3)c(Cl)cn2)CC1 | > 10000 | 2940
13 | 330 | 14 | COCCN[C@H]1CC[C@H](Nc2cc(-c3csc(NCc4ccccc4)n3)c(Cl)cn2)CC1 | 1000 | 470
14 | > 10000 | 557 | Fc1cc(-c2csc(NCC3CCOCC3)n2)c(Cl)cn1 | > 10000 | > 10000
15 | 1620 | 253 | COCCN[C@H]1CC[C@H](Nc2cc(-c3csc(NCC4CCOCC4)n3)c(C)cn2)CC1 | 5010 | 3560
16 | > 10000 | > 10000 | CC(C)(C)OC(=O)Nc1nc(-c2cc(F)ncc2Cl)cs1 | > 10000 | > 10000
